Tests used:
SCC-25 = assay: Tested for inhibitory concentration against human SCC25 cell line; format: functional, cell-based
Procedure, shortened: (§1)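 SCC VII (murine) or SCC25 (human) squamous carcinoma cells were plated at 2×10^3/well in DME with 10% FBS for 24 h at 37 °C, 5% CO2. Drug was added at 10 concentrations from 0.1 nM to 3 μM for a further 72 h. Growth was read by sulforhodamine B protein stain at 530 nm.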

SCC-7 = assay: Tested for inhibitory concentration against SCC-VII murine squamous carcinoma cell line; format: functional, cell-based; conditions: Mus musculus; procedure, shortened: as §1
CCRF-CEM [1] = assay: Tested for inhibition of [14C]-DDATHF influx in CEM/MTX cells of human leukemic lymphoblasts; format: functional, cell-based
Procedure, shortened: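 Influx of (6R)-[14C]DDATHF (2 μM) into CEM/MTX cells was measured. Before the assay, cells normally kept in 1 μM MTX were held out of MTX for 3–4 generations. Ki came from Dixon plots and is given as mean ± SE of two to seven separate experiments.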

CCRF-CEM [2] = assay: Tested for the inhibition of [14C]-DDATHF influx in CCRF-CEM cells of human leukemic lymphoblast; format: functional, cell-based
Procedure, shortened: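 Influx of (6R)-[14C]DDATHF (2 μM) into wild-type CCRF-CEM human leukemic lymphoblasts was measured with the inhibitor present. Ki was calculated from Dixon plots and reported as mean ± SE of two to seven separate experiments.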

CCRF-CEM [3] = assay: Tested for inhibitory concentration of cell growth against CCRF-CEM cell lines of human leukemic lymphoblast
Dihydrofolate reductase [4] = molecular target: T1, Dihydrofolate reductase (Homo sapiens, UniProt P00374); assay: Tested for inhibitory concentration against human dihydrofolate reductase(DHFR)
T1 sequence (P00374 whole entry): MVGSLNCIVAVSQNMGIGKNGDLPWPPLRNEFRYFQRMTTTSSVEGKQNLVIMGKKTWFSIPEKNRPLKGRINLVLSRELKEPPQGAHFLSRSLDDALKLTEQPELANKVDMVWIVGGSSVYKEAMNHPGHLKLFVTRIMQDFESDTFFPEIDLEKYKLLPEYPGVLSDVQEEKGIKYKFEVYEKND

MCF7 = assay: Tested for inhibitory concentration against MCF-7 human breast carcinoma cell line; format: functional, cell-based
Procedure, shortened: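 MCF-7 breast carcinoma cells were grown in replicate 24-well plates in α-MEM with 10% dialyzed FBS plus epithelial growth factor, hydrocortisone and insulin. Cells were exposed for 72 h at 37 °C under 6.5% CO2 and counted electronically with a Coulter counter. IC50 was estimated from semilog plots using averaged data from a single experiment on replicate plates.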

[5] = Ratio between Ki values of CCRF-CEM and CEM/MTX; format: functional
CCRF-CEM [6] = assay: cells; conditions: Homo sapiens
CCRF-CEM [7] = assay: Tested in vitro for inhibitory concentration against CCRF-CEM human Leukemic lymphoblast by using TS as primary target; format: functional, cell-based
CCRF-CEM [8] = assay: Tested in vitro for relative activity against CCRF-CEM human Leukemic lymphoblast by using TS as primary target; format: functional
Dihydrofolate reductase [9] = molecular target: T1, Dihydrofolate reductase; assay: rested for inhibitory concentration against human dihydrofolate reductase(DHFR)

| Compound | IC50 (SCC-25) | IC50 (SCC-7) | Ki (CCRF-CEM [1]) | Ki (CCRF-CEM [2]) | IC50 (Dihydrofolate reductase [4]) | IC50 (MCF7) | also measured |
| --- | --- | --- | --- | --- | --- | --- | --- |
| COc1cc(NCc2ccc3nc(N)nc(N)c3c2C)cc(OC)c1OC [TRIMETREXATE] | 8 nM | 6.3 nM |  |  |  |  |  |
| Nc1nc(=O)c2c([nH]1)NCC(CNc1ccc(C(=O)N[C@@H](CCC(=O)O)C(=O)O)cc1)N2C=O (stereo not given in full) [LEUCOVORIN] |  |  | 740 nM |  |  |  |  |
| Nc1nc(N)c2nc(CNc3ccc(C(=O)NC(CCCNC(=O)c4ccccc4C(=O)O)C(=O)O)cc3)cnc2n1 (stereo not given) | 1 nM | 0.89 nM | 440 nM | 650 nM | 12.2 nM | 0.7 nM | IC50 (CCRF-CEM [3]): 1.08 nM; Ratio [5]: 0.68; IC50 (CCRF-CEM [6]): 110 nM |
| Nc1nc(N)c2nc(CNc3c(Cl)cc(C(=O)NC(CCCNC(=O)c4ccccc4C(=O)O)C(=O)O)cc3Cl)cnc2n1 (stereo not given) | 2.5 nM | 1.6 nM |  |  | 10.2 nM |  |  |
| Nc1nc(N)c2nc(CNc3ccc(C(=O)N[C@@H](CCC(=O)O)C(=O)O)cc3)cnc2n1 [AMINOPTERIN] | 6.9 nM | 4 nM |  |  |  |  |  |
| CN(Cc1ccc2[nH]c(C=O)nc(=O)c2c1)c1ccc(C(=O)NC(CCC(=O)O)C(=O)O)s1 (stereo not given) |  |  |  |  |  |  | IC50 (CCRF-CEM [7]): 4.7 nM; Relative activity (CCRF-CEM [8]): 23 |
| Nc1nc(N)c2nc(CNc3ccc(C(=O)NC(CCCCNC(=O)c4ccccc4C(=O)O)C(=O)O)cc3)cnc2n1 (stereo not given) | 17.9 nM | 4 nM |  |  |  | 2 nM | IC50 (Dihydrofolate reductase [9]): 11.4 nM |
| Nc1nc(N)c2nc(CNc3ccc(C(=O)NC(CCNC(=O)c4ccccc4C(=O)O)C(=O)O)cc3)cnc2n1 (stereo not given) | 12.9 nM | 19 nM |  |  | 11.6 nM | 6 nM |  |
| Nc1nc(=O)c2nc(CNc3ccc(C(=O)N[C@@H](CCC(=O)O)C(=O)O)cc3)cnc2[nH]1 [FOLIC ACID] |  |  | 8950 nM | 167000 nM |  |  | Ratio [5]: 0.054 |
| CN(Cc1cnc2nc(N)nc(N)c2n1)c1ccc(C(=O)N[C@@H](CCC(=O)O)C(=O)O)cc1 [METHOTREXATE] |  | 5.8 nM | 9740 nM | 4480 nM |  |  | IC50 (CCRF-CEM [3]): 10.5 nM; IC50 (CCRF-CEM [6]): 2550 nM |
